Test results as given in ChEMBL document CHEMBL1139975, “Cyclic benzamidines as orally efficacious NR2B-selective NMDA receptor antagonists” (Bioorg Med Chem Lett, 2007).

What was measured:
[1] = target: T1, Glutamate receptor ionotropic, NMDA 2B (Homo sapiens, UniProt Q05586+Q13224); assay: Binding affinity to NMDA NR2B receptor
[2] = target: T1, Glutamate receptor ionotropic, NMDA 2B; assay: Antagonist activity at NMDA NR2B receptor assessed as calcium flux; assay type: functional
[3] = Cmax in rat at 2 mg/kg, iv and 10 mg/kg, po; assay type: ADME, organism-based; conditions: in vivo
In short: (§1)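 Rats were dosed 2 mg/kg iv and 10 mg/kg po in separate arms. Plasma Cmax, plasma half-life, clearance and oral bioavailability were derived from these two dosings.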

Rattus norvegicus = assay: Reduction in hyperalgesic response in po dosed carrageenan-induced hyperalgesia rat model; assay type: functional
In short: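 Carrageenan was used to induce hyperalgesia in rats, and test compound was given orally. Behavioral responses to noxious stimuli were scored, and the hyperalgesic response was expressed as % reduction versus control. ED50 was derived from oral dosing.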

[4] = Half life in rat at 2 mg/kg, iv and 10 mg/kg, po; assay type: ADME, organism-based; conditions: in vivo; in short: as §1
[5] = Clearance in rat at 2 mg/kg, iv and 10 mg/kg, po; assay type: ADME, organism-based; conditions: in vivo; in short: as §1
[6] = Oral bioavailability in rat at 10 mg/kg; assay type: ADME, organism-based; conditions: in vivo; in short: as §1

T1 sequence (Q13224 whole entry, one chain of several): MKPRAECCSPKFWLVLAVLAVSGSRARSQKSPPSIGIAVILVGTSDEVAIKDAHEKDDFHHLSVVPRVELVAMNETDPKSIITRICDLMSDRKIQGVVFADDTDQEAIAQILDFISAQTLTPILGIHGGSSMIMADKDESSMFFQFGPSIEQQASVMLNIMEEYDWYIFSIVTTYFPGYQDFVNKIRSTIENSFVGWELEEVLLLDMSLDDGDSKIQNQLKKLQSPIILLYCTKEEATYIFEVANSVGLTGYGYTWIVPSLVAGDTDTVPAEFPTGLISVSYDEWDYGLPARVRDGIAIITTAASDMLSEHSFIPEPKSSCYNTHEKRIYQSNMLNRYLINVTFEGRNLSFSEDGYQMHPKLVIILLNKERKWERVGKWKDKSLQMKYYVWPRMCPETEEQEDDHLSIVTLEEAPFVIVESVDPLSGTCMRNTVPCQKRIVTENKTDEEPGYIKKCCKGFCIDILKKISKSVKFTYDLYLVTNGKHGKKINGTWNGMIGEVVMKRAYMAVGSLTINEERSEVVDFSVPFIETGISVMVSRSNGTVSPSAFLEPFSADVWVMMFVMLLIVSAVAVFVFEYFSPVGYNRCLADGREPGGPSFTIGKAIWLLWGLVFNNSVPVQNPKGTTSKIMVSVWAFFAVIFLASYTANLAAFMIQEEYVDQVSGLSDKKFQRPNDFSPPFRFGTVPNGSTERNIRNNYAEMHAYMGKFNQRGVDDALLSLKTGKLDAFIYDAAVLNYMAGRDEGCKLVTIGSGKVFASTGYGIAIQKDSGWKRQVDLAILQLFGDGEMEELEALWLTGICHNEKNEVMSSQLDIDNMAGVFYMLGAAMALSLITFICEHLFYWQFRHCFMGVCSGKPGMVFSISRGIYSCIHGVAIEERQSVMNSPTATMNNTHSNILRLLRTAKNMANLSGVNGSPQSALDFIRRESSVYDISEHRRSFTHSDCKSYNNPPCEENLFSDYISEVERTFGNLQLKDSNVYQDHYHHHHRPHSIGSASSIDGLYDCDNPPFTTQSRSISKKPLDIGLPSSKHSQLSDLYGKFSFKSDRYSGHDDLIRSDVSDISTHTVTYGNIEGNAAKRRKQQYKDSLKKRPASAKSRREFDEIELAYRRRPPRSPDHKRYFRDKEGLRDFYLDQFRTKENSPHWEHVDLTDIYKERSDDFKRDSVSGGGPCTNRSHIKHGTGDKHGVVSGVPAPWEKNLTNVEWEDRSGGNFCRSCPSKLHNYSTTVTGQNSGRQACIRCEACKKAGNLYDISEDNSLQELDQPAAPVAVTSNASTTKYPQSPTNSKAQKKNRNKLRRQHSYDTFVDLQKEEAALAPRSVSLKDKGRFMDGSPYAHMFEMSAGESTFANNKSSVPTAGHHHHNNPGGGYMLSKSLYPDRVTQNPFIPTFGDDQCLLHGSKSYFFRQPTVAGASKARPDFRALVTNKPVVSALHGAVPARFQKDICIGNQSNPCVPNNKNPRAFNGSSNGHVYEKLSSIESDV

Ki [1] [nM]	IC50 [2] [nM]	Compound	also measured
223	3670	FC(F)(F)Oc1ccc(C2=NC(c3cc(Cl)cc(Cl)c3)CN2)cc1Cl (configuration not stated)	
353	1270	FC(F)(F)Oc1ccc(C2=NCC(c3ccccc3C(F)(F)F)N2)cc1Cl (configuration not stated)	
505	3480	FC(F)(F)Oc1ccc(C2=NCC(c3ccccc3OC(F)(F)F)N2)cc1Cl (configuration not stated)	
3.6	5.9	COc1ccccc1CN1Cc2cc(OC(F)(F)F)ccc2C1=N	Cmax [3]: 215 nM; ED50 (Rattus norvegicus): 20 mg/kg; half-life [4]: 120 min; clearance [5]: 66 mL/min/kg; bioavailability [6]: 5%
7350		OC1CN=C(c2ccc(OC(F)(F)F)cc2)NC1c1ccccc1 (configuration not stated)	
296	1980	FC(F)(F)Oc1ccc(C2=NC(c3cccc(Cl)c3)CN2)cc1 (configuration not stated)	
8	49	N=C1c2ccc(OC(F)(F)F)cc2CN1Cc1cccc(Cl)c1	
4200		FC(F)(F)Oc1ccc(C2=NCCCC(c3ccccc3)N2)cc1 (configuration not stated)	
2.2	12	N=C1c2ccc(OC(F)(F)F)cc2CN1Cc1cccc2ccoc12	
75	108	COc1ccccc1C1CN=C(c2ccc(OC(F)(F)F)c(Cl)c2)N1 (configuration not stated)	
66	266	FC(F)(F)Oc1ccc(C2=NC(c3cccc(Cl)c3)CN2)cc1Cl (configuration not stated)	
2	39	Cc1cc(C)cc(CN2Cc3cc(OC(F)(F)F)ccc3C2=N)c1	
